Measurements from different studies.
Lines come from different studies, so protocols differ.
Cell line: DU-145
Read-out: cell growth or viability

Structure (SMILES)	test	conditions	GI50 [µM]
COc1ccc(-c2ccc(-c3ccc(C(=N)N)nc3)s2)cc1Cl			1.77
CCOc1c(OC)cc(CN2CCc3cc(O)c(OC)cc3C2)cc1OC	WST-1	96 h	0.3
COc1ccc(C(=O)/C=C/c2cccc3ccccc23)cc1S(N)(=O)=O	SRB	48 h	2.8
COc1cccc(S(=O)(=O)N2CCc3cc(OS(N)(=O)=O)c(OC)cc3C2)c1	WST-1	96 h	56.7
COc1ccc(C(=O)/C=C/c2ccc3ccccc3c2)cc1S(N)(=O)=O	SRB	48 h	3.3
COc1cccc(C(=O)N2CCc3cc(O)c(OC)cc3C2)c1	WST-1	96 h	31.3
CCOc1cc(CN2CCc3cc(O)c(OC)cc3C2)cc(OCC)c1OCC	WST-1	96 h	> 100
Cc1cc(C)n(C(=S)[S][Au][PH](CCCCCC[PH]([Au][S]C(=S)n2nc(C)cc2C)(c2ccccc2)c2ccccc2)(c2ccccc2)c2ccccc2)n1			0.633
COc1cc2c(cc1O)CCN(Cc1cccc(NS(C)(=O)=O)c1)C2	WST-1	96 h	> 100
COc1ccc(C(=O)/C=C/c2cc3c(cc2Br)OCO3)cc1S(N)(=O)=O	SRB	48 h	3.7
CCc1cc(CN2CCc3cc(O)c(OC)cc3C2)cc(CC)c1CC	WST-1	96 h	63
COc1ccc(C(=O)/C=C/c2cccc(Br)c2)cc1S(N)(=O)=O	SRB	48 h	3.6
COc1cc2c(cc1OS(N)(=O)=O)CCN(Cc1ccc(OC)c(OC)c1OC)C2	WST-1	96 h	17
CCOc1cc(CN2CCc3cc(OS(N)(=O)=O)c(OC)cc3C2)cc(OCC)c1OCC	WST-1	96 h	8.5
COc1cc2c(cc1O)CCN(Cc1cc(OC)c(OC)c(OC)c1)C2	WST-1	96 h	0.65
COc1ccc(C(=O)/C=C/c2ccc(Cl)c(Cl)c2)cc1S(N)(=O)=O	SRB	48 h	3.5
CCc1cc(CN2CCc3cc(OS(N)(=O)=O)c(OC)cc3C2)cc(CC)c1CC	WST-1	96 h	1.8
COc1ccc(C(=O)/C=C/c2cccc(Cl)c2Cl)cc1S(N)(=O)=O	SRB	48 h	2.9
COc1cc2c(cc1O)CCN(C(=O)c1cc(OC)c(OC)c(OC)c1)C2	WST-1	96 h	0.921
